How the values were obtained:
[1] = molecular target: Glutamate receptor ionotropic, NMDA 2B (Rattus norvegicus) (UniProt Q00960); assay: Binding affinity to NR2B receptor in rat cerebellum at 0.09 to 0.14 nM after 30 mins by autoradiography in presence of DTG relative to control; type: tissue-based; details: tested as the 125I-labelled form
Outline: (§1)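 Rinsed three times 3 min in cold buffer with 1% BSA, dipped in cold water, air-dried, exposed to imaging plates; PSL per mm² in ROIs. Expressed as % control binding; at least triplicate slices from three rats.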

[2] = molecular target: Glutamate receptor ionotropic, NMDA 2B (Rattus norvegicus, UniProt Q00960); assay: Displacement of [3H]ifenprodil from NR2B receptor in rat cortical synaptic membranes; type: cell membranes, Membrane
[3] = molecular target: Glutamate receptor ionotropic, NMDA 2B (Rattus norvegicus) (UniProt Q00960); assay: Binding affinity to NR2B receptor in rat hippocampus at 0.09 to 0.14 nM after 30 mins by autoradiography in presence of prazosin relative to control; type: tissue-based; details: tested as the 125I-labelled form; outline: as §1
[4] = molecular target: Glutamate receptor ionotropic, NMDA 2B (Rattus norvegicus) (UniProt Q00960); assay: Binding affinity to NR2B receptor in rat hippocampus at 0.09 to 0.14 nM after 30 mins by autoradiography in presence of Ro-256981 relative to control; type: tissue-based; details: tested as the 125I-labelled form; outline: as §1
[5] = molecular target: Glutamate receptor ionotropic, NMDA 2B (Rattus norvegicus) (UniProt Q00960); assay: Binding affinity to NR2B receptor in rat cerebral cortex at 0.09 to 0.14 nM after 30 mins by autoradiography in presence of DTG relative to control; type: tissue-based; details: tested as the 125I-labelled form; outline: as §1
[6] = molecular target: Glutamate receptor ionotropic, NMDA 2B (Rattus norvegicus) (UniProt Q00960); assay: Binding affinity to NR2B receptor in rat hippocampus at 0.09 to 0.14 nM after 30 mins by autoradiography in presence of DTG relative to control; type: tissue-based; details: tested as the 125I-labelled form; outline: as §1
[7] = molecular target: Glutamate receptor ionotropic, NMDA 2B (Rattus norvegicus) (UniProt Q00960); assay: Binding affinity to NR2B receptor in rat cerebral cortex at 0.09 to 0.14 nM after 30 mins by autoradiography in presence of Ro-256981 relative to control; type: tissue-based; details: tested as the 125I-labelled form; outline: as §1
[8] = molecular target: Glutamate receptor ionotropic, NMDA 2B (Rattus norvegicus) (UniProt Q00960); assay: Binding affinity to NR2B receptor in rat cerebellum at 0.09 to 0.14 nM after 30 mins by autoradiography in presence of prazosin relative to control; type: tissue-based; details: tested as the 125I-labelled form; outline: as §1
[9] = Octanol-buffer partition coefficient, log D of the compound at pH 7.4; type: physicochemical
[10] = Lipophilicity, log P of the compound; type: physicochemical; details: octanol/water
[11] = molecular target: Glutamate receptor ionotropic, NMDA 2B (Rattus norvegicus) (UniProt Q00960); assay: Binding affinity to NR2B receptor in rat cerebral cortex at 0.09 to 0.14 nM after 30 mins by autoradiography in presence of prazosin relative to control; type: tissue-based; details: tested as the 125I-labelled form; outline: as §1
[12] = molecular target: Glutamate receptor ionotropic, NMDA 2B (Rattus norvegicus) (UniProt Q00960); assay: Binding affinity to NR2B receptor in rat cerebellum at 0.09 to 0.14 nM after 30 mins by autoradiography in presence of Ro-256981 relative to control; type: tissue-based; details: tested as the 125I-labelled form; outline: as §1

Sequence of Glutamate receptor ionotropic, NMDA 2B (Rattus norvegicus) (Q00960 27-1482 limits assumed): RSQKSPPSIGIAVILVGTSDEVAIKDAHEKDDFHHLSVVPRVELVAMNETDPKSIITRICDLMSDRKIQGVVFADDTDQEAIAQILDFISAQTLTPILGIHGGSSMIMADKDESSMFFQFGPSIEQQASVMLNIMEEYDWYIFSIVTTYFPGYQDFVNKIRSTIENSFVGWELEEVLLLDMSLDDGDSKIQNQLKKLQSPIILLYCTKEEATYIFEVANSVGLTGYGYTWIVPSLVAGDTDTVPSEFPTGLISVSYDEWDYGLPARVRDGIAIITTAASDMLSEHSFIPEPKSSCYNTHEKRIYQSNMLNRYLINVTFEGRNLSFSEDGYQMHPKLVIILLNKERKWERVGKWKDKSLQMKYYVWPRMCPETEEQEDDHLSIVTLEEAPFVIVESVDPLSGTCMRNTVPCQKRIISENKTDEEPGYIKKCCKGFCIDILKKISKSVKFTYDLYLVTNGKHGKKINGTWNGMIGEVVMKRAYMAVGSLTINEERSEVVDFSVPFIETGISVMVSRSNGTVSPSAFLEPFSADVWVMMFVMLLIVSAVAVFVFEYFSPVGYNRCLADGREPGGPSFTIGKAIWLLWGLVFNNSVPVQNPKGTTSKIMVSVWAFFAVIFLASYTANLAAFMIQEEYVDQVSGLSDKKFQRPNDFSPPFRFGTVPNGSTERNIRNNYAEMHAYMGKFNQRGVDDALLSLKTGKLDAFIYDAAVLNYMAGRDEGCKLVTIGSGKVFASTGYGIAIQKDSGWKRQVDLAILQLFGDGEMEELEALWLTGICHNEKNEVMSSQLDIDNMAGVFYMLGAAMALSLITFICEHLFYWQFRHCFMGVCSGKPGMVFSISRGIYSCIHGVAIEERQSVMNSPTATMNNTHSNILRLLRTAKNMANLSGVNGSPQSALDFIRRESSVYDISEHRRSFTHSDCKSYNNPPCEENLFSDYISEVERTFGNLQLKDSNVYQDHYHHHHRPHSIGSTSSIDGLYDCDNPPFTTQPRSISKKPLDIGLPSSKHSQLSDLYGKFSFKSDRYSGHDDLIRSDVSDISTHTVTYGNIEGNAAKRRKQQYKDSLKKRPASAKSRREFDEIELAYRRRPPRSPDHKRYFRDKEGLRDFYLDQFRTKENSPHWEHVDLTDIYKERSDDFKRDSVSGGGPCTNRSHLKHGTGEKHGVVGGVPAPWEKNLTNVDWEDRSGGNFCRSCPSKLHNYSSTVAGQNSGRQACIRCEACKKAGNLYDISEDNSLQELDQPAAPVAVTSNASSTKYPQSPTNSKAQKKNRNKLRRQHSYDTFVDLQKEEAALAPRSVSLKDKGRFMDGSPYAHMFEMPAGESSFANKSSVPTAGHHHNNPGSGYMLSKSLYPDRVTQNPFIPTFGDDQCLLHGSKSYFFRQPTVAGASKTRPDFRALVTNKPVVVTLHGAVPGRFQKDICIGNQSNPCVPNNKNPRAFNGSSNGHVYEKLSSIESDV
Sequence of Glutamate receptor ionotropic, NMDA 2B (Q00960 whole entry): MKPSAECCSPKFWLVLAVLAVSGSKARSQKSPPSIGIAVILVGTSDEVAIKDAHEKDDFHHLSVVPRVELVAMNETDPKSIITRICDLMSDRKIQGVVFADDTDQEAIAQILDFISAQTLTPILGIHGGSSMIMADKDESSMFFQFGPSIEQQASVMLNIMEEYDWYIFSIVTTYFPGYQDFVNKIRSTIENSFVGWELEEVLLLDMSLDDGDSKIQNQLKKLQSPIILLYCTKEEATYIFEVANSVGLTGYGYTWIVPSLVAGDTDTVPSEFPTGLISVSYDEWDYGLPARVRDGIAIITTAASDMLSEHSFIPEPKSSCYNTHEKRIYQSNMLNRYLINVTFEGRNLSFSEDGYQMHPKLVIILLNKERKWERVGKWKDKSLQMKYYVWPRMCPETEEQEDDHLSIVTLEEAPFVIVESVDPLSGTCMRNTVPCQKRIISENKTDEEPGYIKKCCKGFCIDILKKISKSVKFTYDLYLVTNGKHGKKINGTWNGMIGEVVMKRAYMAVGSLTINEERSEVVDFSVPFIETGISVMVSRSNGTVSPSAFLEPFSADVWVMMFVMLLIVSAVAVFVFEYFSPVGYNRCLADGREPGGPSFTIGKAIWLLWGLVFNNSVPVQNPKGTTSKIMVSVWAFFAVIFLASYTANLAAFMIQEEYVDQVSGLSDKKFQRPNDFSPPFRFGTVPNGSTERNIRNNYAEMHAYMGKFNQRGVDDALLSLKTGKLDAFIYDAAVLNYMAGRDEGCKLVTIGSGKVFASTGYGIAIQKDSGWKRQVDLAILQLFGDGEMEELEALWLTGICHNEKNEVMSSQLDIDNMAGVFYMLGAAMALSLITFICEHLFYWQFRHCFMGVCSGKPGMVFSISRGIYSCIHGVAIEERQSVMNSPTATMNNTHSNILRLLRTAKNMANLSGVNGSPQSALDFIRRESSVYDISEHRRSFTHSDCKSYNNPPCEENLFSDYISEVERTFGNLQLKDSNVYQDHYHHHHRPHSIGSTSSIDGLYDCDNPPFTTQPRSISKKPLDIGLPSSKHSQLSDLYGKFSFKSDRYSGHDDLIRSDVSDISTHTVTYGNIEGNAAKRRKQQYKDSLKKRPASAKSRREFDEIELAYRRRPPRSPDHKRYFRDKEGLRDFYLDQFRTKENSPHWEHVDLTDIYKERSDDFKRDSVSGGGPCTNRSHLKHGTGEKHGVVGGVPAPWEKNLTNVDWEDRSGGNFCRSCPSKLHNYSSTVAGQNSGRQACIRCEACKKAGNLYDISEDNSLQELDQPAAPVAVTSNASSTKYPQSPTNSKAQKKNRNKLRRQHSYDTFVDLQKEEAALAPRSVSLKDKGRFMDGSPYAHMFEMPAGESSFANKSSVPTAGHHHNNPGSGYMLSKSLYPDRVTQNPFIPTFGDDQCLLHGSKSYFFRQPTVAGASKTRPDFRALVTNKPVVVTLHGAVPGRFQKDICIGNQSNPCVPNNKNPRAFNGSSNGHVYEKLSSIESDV

| SMILES | Activity [1] [%] | Ki [2] [nM] | Activity [3] [%] | Activity [4] [%] | Activity [5] [%] | Activity [6] [%] | Activity [7] [%] | Activity [8] [%] | logD [9] | logP [10] | Activity [11] [%] | Activity [12] [%] |
| --- | --- | --- | --- | --- | --- | --- | --- | --- | --- | --- | --- | --- |
| CS(=O)(=O)Nc1ccc2nc(CN3CCC(Cc4ccc(I)cc4)CC3)[nH]c2c1 | 104 | 5.75 | 95.5 | 59 | 93 | 108 | 58.1 | 97 | 3.54 | 3.54 | 92.8 | 89.3 |
| Oc1ccc2nc(CN3CCC(Cc4ccccc4)CC3)[nH]c2c1 |  | 3.09 |  |  |  |  |  |  |  |  |  |  |

From ChEMBL document CHEMBL1268917, “Synthesis and biological evaluation of radio-iodinated benzimidazoles as SPECT imaging agents for NR2B subtype of NMDA receptor” (Bioorg Med Chem, 2010)
